From ChEMBL document CHEMBL3804819, “2-(Quinolin-4-yloxy)acetamides Are Active against Drug-Susceptible and Drug-Resistant Mycobacterium tuberculosis Strains” (ACS Med Chem Lett, 2016) come the findings set out here.

The structures appear in SMILES notation. Converted amounts (≈) assume the structure as drawn. The source made the active and inactive calls. The rule behind the calls is not given here.

A short description of series [1]: Selectivity index, ratio of cytotoxic activity for human HaCaT cells to MIC for Mycobacterium tuberculosis H37Rv. The series is classed as toxicity, cell-based. The settings on record: read-out: Selectivity Index.
For series [2], the system named is Mycobacterium tuberculosis. Description: Antibacterial activity against Mycobacterium tuberculosis H37Rv assessed as reduction in bacterial growth after 7 days by resazurin assay. The series is classed as functional. The settings on record: 168 h. (The colour change of resazurin is a common sign of viable cells or microbes.)
Series [3] is filed under the species Danio rerio. Briefly: Toxicity in zebrafish embryo assessed as reduction in heart rate at 5 uM measured at 72 hrs post fertilization by stereo microscopic analysis. The series is classed as organism-based. The settings on record: in vivo.
The species entered for series [4] is Danio rerio. Description: Toxicity in zebrafish embryo assessed as reduction in embryo viability at 20 uM measured at 72 hrs post fertilization. The series is classed as organism-based. The settings on record: in vivo. Summed up:
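Zebrafish embryos exposed to 20 μM for 72 h; embryo survival scored.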

A further series has as its system Escherichia coli. Description: Antibacterial activity against Escherichia coli ATCC 25922 at 20 uM. It is filed as functional, organism-based.
Series [5] concerns Mycobacterium tuberculosis. Description: Antibacterial activity against Mycobacterium tuberculosis H37Rv infected in mouse RAW 264.7 cells assessed reduction in bacterial count per well at 5 uM after 3 days (reference value: 2.5 +/- 0.15 log10CFU). The series is classed as functional.
A further series relates to HaCaT. Description: Cytotoxicity against human HaCaT cells assessed as reduction in cell viability at 20 uM after 72 hrs by MTT assay. It is filed as cell-based.
The nature of series [6]: Thermodynamic solubility of the compound at pH 7.4 after 24 hrs by HPLC analysis. The settings on record: buffer, read-out: Therm_solubility. It is filed as physicochemical.
The nature of series [7]: Selectivity index, ratio of cytotoxic activity for African green monkey Vero cells to MIC for Mycobacterium tuberculosis H37Rv. The settings on record: read-out: Selectivity Index. It is filed as toxicity, cell-based.
Series [8] concerns Mycobacterium tuberculosis. Briefly: Potency index, ratio of isoniazid MIC to compound MIC for Mycobacterium tuberculosis H37Rv. It is filed as functional.
Series [9] is described as follows: Inhibition CYP450 in human liver microsomes by HPLC/MS/MS analysis in presence of NADPH. It is filed as ADME.
The next series relates to Liver. Briefly: Metabolic stability in human liver S9 fraction at 2 uM measured up to 30 mins by HPLC/MS/MS analysis. The series is classed as ADME, subcellular. The settings on record: s9, 0.5 h.
Another series concerns Vero. Briefly: Cytotoxicity against African green monkey Vero cells assessed as reduction in cell viability at 20 uM after 72 hrs by MTT assay. It is filed as cell-based. The settings on record: chlorocebus sabaeus.
In the next series the test system is Acinetobacter baumannii. Description: Antibacterial activity against Acinetobacter baumannii ATCC BAA 747 at 20 uM. The series is classed as functional, organism-based.
In a further series the test system is Staphylococcus aureus. Briefly: Antibacterial activity against Staphylococcus aureus ATCC 25923 at 20 uM. The series is classed as functional, organism-based.
The species named for series [10] is Danio rerio. Briefly: Toxicity in zebrafish embryo assessed as reduction in heart rate at 20 uM measured at 72 hrs post fertilization by stereo microscopic analysis. The series is classed as organism-based. The settings on record: in vivo.
For series [11], the species on record is Danio rerio. Description: Toxicity in zebrafish embryo assessed as reduction in heart rate at 1 uM measured at 72 hrs post fertilization by stereo microscopic analysis. It is filed as organism-based. The settings on record: in vivo.
A short description of series [12]: Thermodynamic solubility of the compound at pH 1.5 after 24 hrs by HPLC analysis. The settings on record: buffer, read-out: Therm_solubility. It is filed as physicochemical.
Another series deals with RAW264.7. Briefly: Cytotoxicity against mouse RAW264.7 cells assessed as decrease in cell viability at 5 uM after 72 hrs by MTT assay. It is filed as cell-based. The settings on record: raw264.7, 72 h. (In general: Tetrazolium dyes change colour on reduction, which living cells bring about.)
Another series has as its system Pseudomonas aeruginosa. Description: Antibacterial activity against Pseudomonas aeruginosa ATCC 27853 at 20 uM. The series is classed as functional, organism-based.
Series [13] can be described thus: Selectivity index, ratio of cardiac toxicity for zebrafish embryo to MIC for Mycobacterium tuberculosis H37Rv. The settings on record: read-out: Selectivity Index.

In general, MIC refers to the least concentration at which growth counts as inhibited. For orientation: IC50 means the point on the concentration scale where inhibition reaches its midpoint. For the compound `COc1ccc2nc(C)cc(OCC(=O)Nc3ccc4ccccc4c3)c2c1`, the Selectivity ratio in [1], in series [7] and in series [13] was over 100 throughout. The minimum inhibitory concentration (MIC) in series [2] amounted to 0.05 µM (≈ 0.0186 µg/mL). The Activity result was “Non-toxic” in the series listed under Danio rerio [3]; “Toxic” in the series listed under Danio rerio [4]; 1.93 log10CFU in series [5]; “Toxic” in the series with HaCaT; “Toxic” in the series with Vero; “Toxic” in the series listed under Danio rerio [10]. In addition, the Activity entry in the series listed under Danio rerio [11] and in the series on RAW264.7 was “Non-toxic” throughout. The result in the series on Escherichia coli, with Acinetobacter baumannii, with Staphylococcus aureus and in the series on Pseudomonas aeruginosa was inactive. Moreover, the solubility thermodynamic at 24 h in series [6] is under 4.4 µM; in [12] it was 30 µM (≈ 11.2 µg/mL). Moreover, the Ratio in series [8] stood at 30. Also, in series [9], the IC50 was under 10 µM. The Stability result in the series with Liver was “Unstable”.
